ChEMBL document CHEMBL1151708, “Isoflavonoid glycosides from the roots of Baphia bancoensis” (2008)
In brackets after ≈: the same amount, converted by molar mass.

How the values were obtained:
Assay type in all cases: functional
Enterococcus faecalis = test: Antibacterial activity against Enterococcus faecalis ATCC 29212 after 18 hrs by liquid microdilution method; settings: ATCC 29212, 18 h
Method in brief: (§1)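 Broth microdilution MIC. Compound dissolved in MeOH at 512 µg/mL, serially diluted 2-fold in Mueller-Hinton medium to 1–128 µg/mL. Each dilution added to wells of Mueller-Hinton medium with standard inoculum; final MeOH below 6%. Plates sealed, agitated, incubated 37 °C, 18 h. MIC is the lowest concentration giving no colour change. Run in triplicate.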

Pseudomonas aeruginosa = test: Antibacterial activity against Pseudomonas aeruginosa ATCC 27853 after 18 hrs by liquid microdilution method; settings: ATCC 27853, 18 h; method in brief: as §1
Staphylococcus aureus = test: Antibacterial activity against Staphylococcus aureus ATCC 2523 after 18 hrs by liquid microdilution method; settings: ATCC 2523, 18 h; method in brief: as §1
Escherichia coli = test: Antibacterial activity against Escherichia coli ATCC 25922 after 18 hrs by liquid microdilution method; settings: ATCC 25922, 18 h; method in brief: as §1

SMILES	MIC (Enterococcus faecalis) [µM]	MIC (Pseudomonas aeruginosa) [µM]	MIC (Staphylococcus aureus) [µM]	MIC (Escherichia coli) [µM]
COc1ccc(-c2coc3cc(O[C@@H]4O[C@H](CO[C@@H]5O[C@@H](C)[C@H](O)[C@@H](O)[C@H]5O)[C@@H](O)[C@H](O[C@@H]5O[C@H](CO[C@@H]6O[C@@H](C)[C@H](O)[C@@H](O)[C@H]6O)[C@@H](O)[C@H](O)[C@H]5O)[C@H]4O)c(OC)c(OC)c3c2=O)cc1	> 135	> 135	> 135	> 135
COc1ccc(-c2coc3cc(O[C@@H]4O[C@H](CO[C@@H]5O[C@@H](C)[C@H](O)[C@@H](O)[C@H]5O)[C@@H](O)[C@H](O)[C@H]4O)c(OC)c(OC)c3c2=O)cc1	48.4 (≈ 30.8 µg/mL)	196 (≈ 125 µg/mL)	48.4 (≈ 30.8 µg/mL)	> 196
COc1ccc(-c2coc3cc(O)c(OC)c(OC)c3c2=O)cc1	97.5 (≈ 32 µg/mL)	195 (≈ 64 µg/mL)	97.5 (≈ 32 µg/mL)	390 (≈ 128 µg/mL)
